From PubChem
GPR7 antag – antagonists of human GPR7 (neuropeptides B/W receptor 1); P48145; inhibition, % at 4.4 µM; GPR7-expressing cells, fluorescence antagonist assay; 1.1% of 290,000 active; in the data active = inhibition above about 16%, passing the limit was not always enough;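 also: cells stimulated with the agonist NPW; 0% = agonist with vehicle and 100% = vehicle without agonist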
CHO parental Ca – counter-screen for OX1R antagonists: effect in parental CHO cells; inhibition, % at 5.6 µM; 0.63% of 330,000 active; parental CHO-K1, ATP-induced calcium, Fluo-8 fluorescence;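 active = inhibition above that plate's mean sample inhibition plus 3 SD, cut at about 26% in these data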;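 also: 0% = ATP-challenged DMSO wells and 100% = DMSO wells without ATP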
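Test system: untransfected parental CHO cell line; also added: ATP stimulus; dosing: 5.6 µM, single dose; signal: calcium-sensitive Fluo-8 fluorescence; measure: percent inhibition of ATP-evoked calcium rise, normalized to controls; benchmarks: low control ATP plus DMSO, high control DMSO only; replication: one well per compound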
OX1R antag-1 – human HCRTR1 antagonism; O43613; CHO/OX1R cells, Fluo-8 calcium fluorescence, orexin A; inhibition, % at 5 µM; 0.43% of 330,000 active;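 active = inhibition above its plate's threshold, mean inhibition of all tested compounds on the plate plus 3 SD, cut at about 37% in these data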;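 also: 0% = orexin A challenge wells and 100% = SB-334867-A antagonist wells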
Target sequence (O43613 whole entry, looked up): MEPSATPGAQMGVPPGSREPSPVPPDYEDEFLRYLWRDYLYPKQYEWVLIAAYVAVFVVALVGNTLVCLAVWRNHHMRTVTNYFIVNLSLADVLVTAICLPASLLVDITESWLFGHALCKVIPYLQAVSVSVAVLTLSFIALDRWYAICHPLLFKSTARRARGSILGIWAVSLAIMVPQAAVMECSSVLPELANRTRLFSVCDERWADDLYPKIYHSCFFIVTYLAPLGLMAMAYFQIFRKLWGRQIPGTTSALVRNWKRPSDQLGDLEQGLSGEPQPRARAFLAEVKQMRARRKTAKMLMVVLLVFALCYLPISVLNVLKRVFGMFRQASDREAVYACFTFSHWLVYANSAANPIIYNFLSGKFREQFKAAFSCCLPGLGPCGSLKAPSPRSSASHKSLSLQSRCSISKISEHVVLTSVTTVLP
OX1R antag-2 – OX1R (human) antagonism; O43613; OX1R-expressing cells, FRET antagonist read-out; inhibition, % at 6.6 µM; AID 485270; 1.8% of 330,000 active; in the data active = inhibition mostly above about 38%, no sharp cut-off; inactive = mostly below about 40%;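 also: 0% = agonist challenge alone and 100% = reference antagonist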
MPTP block – inhibitors of mitochondrial permeability transition pore; isolated mouse mitochondria, Ca2+ swelling absorbance, 30 min; inhibition, % at 10 µM; 1.4% of 360,000 active; AID 602449;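 active = inhibition of 50% or more, scaled per plate between neutral and stimulator controls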;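 also: 0% = DMSO wells given calcium and 100% = 1 mM EGTA wells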
An asterisk follows results filed as active; · = not tested or not shown. Shown are actives, neighbours in structure and some others; about 3.8% of the full set was active somewhere.

SMILES	GPR7 antag	CHO parental Ca	OX1R antag-1	OX1R antag-2	MPTP block
CN(C)c1nc(N)nc(CSc2ncc(Cl)cc2Cl)n1	-10	-23	6	38*	-2
Cc1coc2c(C)c3oc(=O)c(CCC(=O)N[C@@H](C)C(=O)N[C@@H](Cc4ccccc4)C(=O)O)c(C)c3cc12	-13	-10	-8	45*	1
CCOCCCNC(=O)/C(C#N)=C/c1cc(OC)c(O)c([N+](=O)[O-])c1	11	12	-9	42*	1
COc1cc(/C=C/C(=O)OCC(=O)c2c(N)n(C)c(=O)n(C)c2=O)ccc1OCC#N	-15	0	-20	20	0
c1ccc(Nc2nc(-c3ccccn3)cs2)cc1	-1	-24	-15	77*	0
CCSc1nnc([C@H](Cc2ccccc2)NC(=O)OC(C)(C)C)o1	-10	-19	-31	14	2
CCOc1ccc(Oc2ccccc2NC(=O)CCNC(C)=O)cc1	-6	-1	-5	18	6
COc1ccc(CNCC(O)COc2ccc(C(C)(C)c3ccccc3)cc2)cc1 (stereo not given)	16	36*	-9	-9	6
Cc1cc(C(=O)OCC(=O)NCc2ccc(Cl)cc2)c(C)o1	9	6	-7	10	-1
O=[N+]([O-])c1ccc(/C=[N+](\[O-])CCO)o1	-5	-7	-14	47*	-2
CC1(CCC(=O)N2CCCC(N3CCN(c4ccc(F)cc4)CC3)C2)CC1 (stereo not given)	-8	-1	-33	10	0
CCOc1ccc(/C=N/NC(=O)c2ccccc2Cl)cc1CN1CC2CC(C1)c1cccc(=O)n1C2 (stereo not given)	·	-30	-15	37*	-1
CCN1CCN(CCOc2ccc(Cl)cc2)CC1	-5	-2	-16	0	1
CN(C)c1ccc(/C=C(\C#N)C(=O)OCC(=O)N(C)C2CCS(=O)(=O)C2)cc1 (stereo not given)	·	-4	1	35*	2
Cc1c(C2(O)CCCCC2)[nH]c2cc(C(F)(F)F)ccc12	·	65*	91*	71*	35
COc1cccc(CNc2cccc3cccnc23)c1O	-7	13	-17	54*	1
O=C(COc1ccccc1)NNc1c2ccccc2nc2ccccc12	-25	2	-10	86*	-4
CCCC(c1nnnn1C(C)(C)CC)N1CCN(C2CCCC2)CC1 (stereo not given)	18*	-14	-3	7	-1
COc1ccc(OC)c(NC(=O)COC(=O)COc2ccc(Nc3ccccc3)cc2)c1	·	-6	17	8	-1
O=C(NCC1CC1)c1cc([N+](=O)[O-])cc([N+](=O)[O-])c1	-8	-8	-5	54*	-1
Cc1ccc([C@@H]2CC=C(C(=O)O)[C@H](c3ccc(Br)cc3)N2S(=O)(=O)c2ccc(C)cc2)cc1	·	-12	3	39*	1
COc1ccc(C(CC(=O)O)c2ccc3c(c2)OCO3)cc1 (stereo not given)	-2	3	3	13	-1
O=[N+]([O-])c1ccc(Sc2ccccn2)nc1	-3	2	0	73*	2
CCN(CC(=O)NCc1cccs1)C(=O)c1ccc([N+](=O)[O-])o1	·	-5	-17	64*	-1
COc1ccc(C(=O)NC(=S)NNC(=O)c2ccncc2)cc1Br	·	1	-2	6	2
SMILES	GPR7 antag	CHO parental Ca	OX1R antag-1	OX1R antag-2	MPTP block
COc1ccc(NC(=O)c2ccc(-n3c(C)ccc3C)cc2)c(OC)c1	13	-11	10	36	1
CCC(COC)Oc1cc(NCc2ccccc2)c2ncn(C(C)C)c2c1 (stereo not given)	·	-3	13	35*	0
O=C(CCS(=O)(=O)c1ccc(Cl)cc1)NC1CCCC1	·	-9	6	8	-1
Cc1ccc(N(CC(O)Cn2c3ccccc3c3ccccc32)S(C)(=O)=O)c(C)c1 (stereo not given)	-1	-8	-9	5	6
O=C(CCN1C(=O)/C(=C\c2ccccc2)SC1=S)NNC(=O)c1ccccc1O	-17	3	10	64*	18
O=C(CNc1ccc2ccccc2c1)N/N=C/c1ccc([N+](=O)[O-])o1	-4	41*	24	46*	4
Cc1cc(C)c(C)c(S(=O)(=O)NCC(=O)NCC2CCCCC2)c1C	-9	-7	-15	3	2
COc1ccc(NC(=O)CS(=O)(=O)Cc2ccccc2)c([N+](=O)[O-])c1	-5	-18	-27	50*	-1
CCOc1cccc(-c2csc(C3COc4ccccc4O3)n2)c1 (stereo not given)	-12	-16	-4	5	33
CC1=C/C(=N\OS(=O)(=O)c2ccccc2)C(C(C)C)=CC1=O	44*	45	51*	37	6
O=[N+]([O-])c1ccc(N/N=C/c2c[nH]c3ccccc23)cc1	22	47*	45	11	6
O=C(O)c1cccc(-c2ccc(/C=N/Nc3ccc([N+](=O)[O-])cc3)o2)c1	11	33*	54*	12	9
Cc1ccc(NC(=O)NC2CCN(S(=O)(=O)c3ccc(F)cc3)CC2)cc1	1	-13	-10	4	3
Cc1nc2cc(NS(=O)(=O)c3cccc(F)c3)ccc2s1	-4	-8	-13	16	-1
O=C(NCc1cccnc1)c1cc(S(=O)(=O)N2CCCC2)c(Cl)cc1Cl	-9	·	·	·	-2
CCc1nnc(NC(=O)CSc2n[nH]c(-c3ccccc3O)n2)s1	13	-17	-25	20	2
CC(C)N(Cc1nc(-c2ccc(Cl)cc2)no1)Cc1nccn1C	-3	-10	-11	25	-2
COc1ccc(Cc2nnc(N/N=C(\C)c3ccccc3)[nH]c2=O)cc1OC	-17	-2	-26	16	2
CCCCCCCCC#Cc1nc(C)ccc1OC	·	48*	42	10	-1
COc1ccc(C(=O)N2CCCC(c3cc(C(=O)NCc4cccnc4)no3)C2)cc1 (stereo not given)	·	·	·	·	1
CCNC(=O)/C(C#N)=C/c1c(N(Cc2ccccc2)Cc2ccccc2)nc2ccccn2c1=O	-8	-22	-21	5	-11
CCOc1c(Cl)cc(C(=O)Nc2ccccc2C(=O)O)cc1Cl	12	-3	-6	63*	31
CNCc1ccc(OCc2ccccc2)c(OC)c1	-7	-13	-12	6	-1
NS(=O)(=O)c1ccc(NC(=O)c2cc(Cl)sc2Cl)cc1	-4	15	-8	6	1
Nc1cc(C(=O)N/N=C/c2cccc([N+](=O)[O-])c2)n[nH]c1=O	-10	-2	-8	52*	0
COc1cccc(NC2=Nc3cccc4cccc2c34)c1	-5	-29	-20	72*	2
COc1cc(OC)cc(-c2cc(N)n(S(=O)(=O)c3cccc4nsnc34)n2)c1	9	4	16	49*	7
NS(=O)(=O)c1ccc(CNc2ncnc3sccc23)cc1	-8	-8	-1	9	-1
